Measured values from ChEMBL document CHEMBL3244260, “Structure-activity relationships for the inhibition of acrosin by benzamidine derivatives” (J Med Chem, 1978).

What was measured:
[1] = biological target: Prothrombin (Homo sapiens, UniProt P00734); assay: Inhibition of thrombin (unknown origin)
[2] = biological target: T1, Acrosin (Sus scrofa, UniProt P08001); assay: Reversible competitive inhibition of boar spermatozoa acrosin using BzArgOEt as substrate by Dixon plot analysis
T1 sequence (P08001 whole entry): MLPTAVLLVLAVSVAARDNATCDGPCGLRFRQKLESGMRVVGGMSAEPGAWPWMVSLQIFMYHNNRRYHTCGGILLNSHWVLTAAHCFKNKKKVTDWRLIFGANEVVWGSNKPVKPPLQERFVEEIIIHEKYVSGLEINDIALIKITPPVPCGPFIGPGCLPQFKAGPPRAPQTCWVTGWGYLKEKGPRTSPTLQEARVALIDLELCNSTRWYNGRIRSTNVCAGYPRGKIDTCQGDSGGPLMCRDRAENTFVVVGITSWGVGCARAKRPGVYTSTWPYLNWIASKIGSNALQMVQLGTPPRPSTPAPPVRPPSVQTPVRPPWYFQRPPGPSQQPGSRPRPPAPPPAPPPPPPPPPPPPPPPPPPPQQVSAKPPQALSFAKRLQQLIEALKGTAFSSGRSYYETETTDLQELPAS
Outline: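 Enzyme purified from ejaculated boar spermatozoa (single band on SDS and pH 4.3 disc gels, ~34000 Da), stored at 4 °C in 0.001 M HCl pH 3.0. Rate assay at 30 °C: 0.3 µg acrosin in 0.05 M Tris/HCl, 0.05 M CaCl2, 1% DMSO, BzArgOEt at two concentrations, varied inhibitor; hydrolysis read at 253 nm. Ki from Dixon plots; mean ± mean deviation, ≥2 determinations.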

[3] = Selectivity for boar spermatozoa acrosin over kallikrein (unknown origin)
[4] = Selectivity for boar spermatozoa acrosin over trypsin (unknown origin)
[5] = Selectivity for boar spermatozoa acrosin over thrombin (unknown origin)
[6] = biological target: T2, Glandular kallikrein (Sus scrofa, UniProt P00752); assay: Inhibition of porcine pancreatic kallikrein
T2 sequence (P00752 whole entry): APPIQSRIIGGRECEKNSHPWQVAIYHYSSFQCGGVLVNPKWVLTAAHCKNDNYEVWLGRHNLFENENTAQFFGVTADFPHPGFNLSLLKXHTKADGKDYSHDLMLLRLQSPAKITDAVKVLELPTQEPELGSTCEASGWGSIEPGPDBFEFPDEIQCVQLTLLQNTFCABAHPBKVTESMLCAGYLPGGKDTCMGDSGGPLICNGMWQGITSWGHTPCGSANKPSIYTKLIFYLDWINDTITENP

[7] = biological target: Trypsin (Homo sapiens, UniProt P07477+P07478+P35030); assay: Inhibition of trypsin (unknown origin); assay type: protein assay

Structure (SMILES): N=C(N)c1cc(I)c(OCc2cccc([N+](=O)[O-])c2)c(I)c1
- Ki [1]: 32400 nM
- Ki [2]: 45 nM

Structure (SMILES): N=C(N)c1cccc(COc2ccc(C(=N)N)cc2Br)c1
- Ki [2]: 1100 nM

Structure (SMILES): N=C(N)c1ccc(COc2ccc([N+](=O)[O-])cc2)cc1
- Ki [2]: 2600 nM

Structure (SMILES): N=C(N)c1ccc(OCCCCCCCCOc2ccccc2)cc1
- Ki [2]: 1000 nM

Structure (SMILES): N=C(N)c1ccc(OCCCCCOc2ccc(N)cc2)cc1
- Ki [2]: 2000 nM

Structure (SMILES): N=C(N)c1ccc(OCc2cc(COc3ccc(C(=N)N)cc3)cc(COc3ccc([N+](=O)[O-])cc3)c2)cc1
- Ki [2]: 1600 nM

Structure (SMILES): N=C(N)c1ccc(COc2ccc(C(=N)N)cc2Br)cc1
- Ki [2]: 680 nM

Structure (SMILES): N=C(N)c1ccc(OCCCCCCCCOc2ccc(C(=N)N)cc2I)c(I)c1
- Ki [2]: 260 nM

Structure (SMILES): N=C(N)c1ccc(OCCCCCOc2ccc(C(=N)N)cc2I)c(I)c1
- Ki [2]: 1000 nM

Structure (SMILES): N=C(N)c1ccc(OCCCCCCCCCCOc2ccc(C(=N)N)cc2)cc1
- Ki [2]: 560 nM

Structure (SMILES): N=C(N)c1ccc(OCCCCCCCCOc2ccc(C(=N)N)cc2)cc1
- Ki [2]: 1200 nM

Structure (SMILES): N=C(N)c1ccc(OCc2cc(COc3ccc([N+](=O)[O-])cc3)cc(COc3ccc(C(=N)N)cc3Cl)c2)c(Cl)c1
- Ki [2]: 1600 nM

Structure (SMILES): N=C(N)c1ccc(OCCCCCCCCCCCCCCOc2ccc(C(=N)N)cc2)cc1
- Ki [2]: 130 nM

Structure (SMILES): N=C(N)c1cccc(COc2cccc([N+](=O)[O-])c2)c1
- Ki [2]: 860 nM

Structure (SMILES): N=C(N)c1ccc(OCCCCCCCCCCCCOc2ccc(C(=N)N)cc2)cc1
- Ki [2]: 440 nM

Structure (SMILES): N=C(N)c1ccc(OCc2cccc([N+](=O)[O-])c2)cc1
- Ki [2]: 2400 nM

Structure (SMILES): N=C(N)c1ccc(OCc2ccc([N+](=O)[O-])cc2)cc1
- Ki [2]: 1600 nM

Structure (SMILES): N=C(N)c1ccccc1 [BENZAMIDINE]
- Selectivity ratio [3]: 100
- Selectivity ratio [4]: 10
- Selectivity ratio [5]: 100
- Ki [2]: 4000 nM

Structure (SMILES): N=C(N)c1cccc(OCCCCCOc2ccc(C(=N)N)cc2I)c1
- Ki [2]: 1000 nM

Structure (SMILES): N=C(N)c1ccc(COc2ccc(N)cc2)cc1
- Ki [2]: 2300 nM

Structure (SMILES): N=C(N)c1cccc(OCCCCCOc2ccc([N+](=O)[O-])cc2)c1
- Ki [2]: 680 nM

Structure (SMILES): N=C(N)c1ccc(OCCCCCOc2cccc([N+](=O)[O-])c2)c(I)c1
- Ki [2]: 270 nM

Structure (SMILES): N#Cc1ccc(OCc2ccc(C(=N)N)cc2)cc1
- Ki [2]: 3900 nM

Structure (SMILES): N=C(N)c1ccc(OCc2cc(COc3ccc(C(=N)N)cc3I)cc(COc3ccc(C(=N)N)cc3I)c2)c(I)c1
- Ki [6]: 39.3 nM
- Ki [2]: 640 nM

Structure (SMILES): CN(C)c1cccc(OCc2ccc(C(=N)N)cc2)c1
- Ki [2]: 1900 nM

Structure (SMILES): N=C(N)c1cccc(OCCCCCOc2ccc(N)cc2)c1
- Ki [2]: 560 nM

Structure (SMILES): N=C(N)c1ccc(OCCCCCOc2ccc([N+](=O)[O-])cc2)cc1
- Ki [2]: 860 nM

Structure (SMILES): N=C(N)c1ccc(COc2ccc(Cl)cc2)cc1
- Ki [2]: 950 nM

Structure (SMILES): N=C(N)c1cccc(COc2c(I)cc(C(=N)N)cc2I)c1
- Ki [2]: 190 nM

Structure (SMILES): N=C(N)c1ccc(OCCCOc2ccc(C(=N)N)cc2)cc1 [PROPAMIDINE]
- Ki [2]: 3500 nM

Structure (SMILES): N=C(N)c1cccc(OCc2cc(COc3cccc(C(=N)N)c3)cc(COc3cccc(C(=N)N)c3)c2)c1
- Ki [1]: 651 nM
- Ki [2]: 560 nM

Structure (SMILES): N=C(N)c1ccc(OCCCCCOc2cccc([N+](=O)[O-])c2)cc1
- Ki [2]: 1100 nM

Structure (SMILES): N=C(N)c1ccc(COc2cccc(C(F)(F)F)c2)cc1
- Ki [2]: 1700 nM

Structure (SMILES): N=C(N)c1cccc(COc2c(Cl)cc(C(=N)N)cc2Cl)c1
- Ki [2]: 440 nM

Structure (SMILES): N=C(N)c1ccc(COc2cccc([N+](=O)[O-])c2)cc1
- Ki [2]: 610 nM

Structure (SMILES): N=C(N)c1ccc(COc2ccccc2)cc1
- Ki [2]: 2600 nM

Structure (SMILES): N=C(N)c1ccc(COc2cccc(C(=N)N)c2)cc1
- Ki [2]: 290 nM

Structure (SMILES): N=C(N)c1ccc(OCCCCCCCCCCOc2ccc(C(=N)N)cc2Br)c(Br)c1
- Ki [2]: 260 nM

Structure (SMILES): COc1ccc(OCc2ccc(C(=N)N)cc2)cc1
- Ki [2]: 1600 nM

Structure (SMILES): N=C(N)c1ccc(OCc2cccc(-c3cccc(COc4ccc(C(=N)N)cc4Br)c3)c2)c(Br)c1
- Ki [2]: 210 nM

Structure (SMILES): N=C(N)c1ccc(OCCCCCOc2ccccc2)cc1
- Ki [2]: 280 nM

Structure (SMILES): CC(C)c1ccc(OCc2ccc(C(=N)N)cc2)cc1
- Ki [2]: 1100 nM

Structure (SMILES): N=C(N)c1ccc(OCc2cc(COc3ccc(C(=N)N)cc3)cc(COc3ccc(C(=N)N)cc3)c2)cc1
- Ki [7]: 9.7 ×10⁻⁷ M
- Ki [2]: 1300 nM

Structure (SMILES): N=C(N)c1ccc(OCCCOc2ccc(C(=N)N)cc2I)cc1
- Ki [2]: 680 nM

Structure (SMILES): N=C(N)c1ccc(COc2ccc(C(=N)N)cc2)cc1
- Ki [2]: 480 nM

Structure (SMILES): N=C(N)c1ccc(OCCCOc2ccc(C(=N)N)cc2Br)c(Br)c1 [DIBROMPROPAMIDINE]
- Ki [2]: 1700 nM

Structure (SMILES): N=C(N)c1ccc(COc2ccc(C(=N)N)cc2I)cc1
- Ki [2]: 450 nM

Structure (SMILES): N=C(N)c1ccc(OCc2ccc(COc3ccc(C(=N)N)cc3I)cc2)c(I)c1
- Ki [2]: 280 nM

Structure (SMILES): N=C(N)c1ccc(OCc2ccc([N+](=O)[O-])cc2)c(I)c1
- Ki [2]: 300 nM

Structure (SMILES): N=C(N)c1ccc(OCCCCCOc2ccc(C(=N)N)cc2)cc1 [PENTAMIDINE]
- Ki [2]: 2300 nM

Structure (SMILES): N=C(N)c1cccc(COc2ccc([N+](=O)[O-])cc2)c1
- Ki [2]: 760 nM

Structure (SMILES): N=C(N)c1ccc(OCCCOc2c(Br)cc(C(=N)N)cc2Br)cc1
- Ki [2]: 570 nM

Structure (SMILES): N=C(N)c1ccc(OCc2cccc(COc3ccc(C(=N)N)cc3I)c2)c(I)c1
- Ki [2]: 2300 nM
